Experimental data gathered from unrelated publications.
Lines come from different studies, so protocols differ.
Target: Mitogen-activated protein kinase kinase kinase 9 (MAP3K9, Homo sapiens, UniProt P80192)

| Structure (SMILES) | assay | setting | remaining binding [%] |
| --- | --- | --- | --- |
| Cc1cnc(Nc2ccc(C(=O)N3CCC(N4CCCC4)CC3)cc2)nc1-c1cc2ccccc2s1 | binding, competition with immobilised ligand | 1 µM | 3.3 |
| C[C@@H]1CN(c2ccc3ncc(-c4ccc5[nH]nc(C6CC6)c5c4)n3n2)C[C@H](C)O1 | binding, competition with immobilised ligand | 50 nM | 96 |
| COc1cnc(Nc2cccc(S(N)(=O)=O)c2)nc1N1CCN(c2ccccc2)C(=O)C1 | binding, competition with immobilised ligand | 1 µM | 98 |
| C[C@@H](c1cccc(C#N)c1)n1cc(Cl)cc(C(N)=O)c1=N | cell-free assay, competition with immobilised ligand | 1 µM | 100 |
| CC(C)(C)c1ccc(-c2nc(CBr)nn2-c2cccc(O)c2)cc1 | cell-free assay, competition with immobilised ligand | 10 µM | 91 |
| O=C(NCCCN1CCOCC1)c1ccc(Nc2nccc(-c3cc4ccccc4s3)n2)cc1 | binding, competition with immobilised ligand | 1 µM | 14 |
| Nc1ncc2c(n1)-c1c([nH]c3ccc(C#CC4CC4)cc13)CCCC2 | binding, competition with immobilised ligand | 1 µM | 100 |
| CC1CCCN1c1nccc(-c2cnn3ncccc23)n1 (stereo not shown) | binding | 1 µM | 100 |
| CCCCN(CCCC)C(=O)CN1C[C@@H](c2cc(OC)c3c(c2)OCO3)[C@H](C(=O)O)[C@H]1CC(C)(C)CCC | cell-free assay, competition with immobilised ligand | 1 µM | 98.8 |
| COc1cnc(Nc2cccc(S(N)(=O)=O)c2)nc1N1CCN(c2ccccc2)CC1 | binding, competition with immobilised ligand | 1 µM | 73 |
| C=CC(=O)N1CCC(C(=O)NCC(=O)N2CCN(c3nc(-c4cnc(N)nc4C(F)F)nc(N4CCOCC4)n3)CC2)CC1 | binding, competition with immobilised ligand | 1 µM | 96 |
| O=C(Nc1c[nH]nc1C(=O)NC1CCNCC1)c1cc(F)cc(F)c1 | binding, competition with immobilised ligand | 1 µM | 100 |
| O=C(c1ccc(Nc2ncc(Cl)c(-c3cc4ccccc4s3)n2)cc1)N1CCC(N2CCCC2)CC1 | binding, competition with immobilised ligand | 1 µM | 4.3 |
| O=C(NS(=O)(=O)c1ccc(NCC2CCOCC2)c([N+](=O)[O-])c1)c1ccc(N2CCN(Cc3ccc(C(F)(F)F)cc3-c3ccc(Cl)cc3)CC2)cc1Oc1cnc2[nH]ccc2c1 | cell-free assay, competition with immobilised ligand | 1 µM | 100 |
| COc1ccnn2ncc(-c3ccnc(N(C)C)n3)c12 | binding | 1 µM | 91 |
| CO[C@@H](C)c1c(Nc2ccc([C@@H](N(C)C(=O)C3CCS(=O)(=O)CC3)C(F)(F)F)cc2)cnc2cc(Cl)nn12 | cell-free assay, competition with immobilised ligand | 1 µM | 81 |
| CN(C)c1ncc(F)c(-c2cnn3ncccc23)n1 | binding | 1 µM | 100 |
| CC(=O)C1=C(C)N(c2cccc(C(F)(F)F)c2)C(=O)N[C@@H]1c1ccc(C#N)nc1 | cell-free assay, competition with immobilised ligand | 1 µM | 94 |
| CN(C)c1nccc(-c2cnc3ncccn23)n1 | binding | 1 µM | 65 |
| C[C@H](NC(=O)c1cnc2n1[C@](C)(Cc1ccc(C#N)cc1)C(=O)N2c1cc(Cl)c(F)c(Cl)c1)C(=O)NC1(c2ccccn2)CC1 | cell-free assay, competition with immobilised ligand | 1 µM | 100 |
| CN(c1nccc(-c2cnn3ncccc23)n1)C1CC1 | binding | 1 µM | 85 |
| CN([C@@H]1CCc2c(CC(=O)O)c3ccccc3n2C1)S(=O)(=O)c1ccc(F)cc1 | cell-free assay, competition with immobilised ligand | 1 µM | 100 |
| C[C@H]1CCN(c2nccc(-c3cnn4ncccc34)n2)C1 | binding | 1 µM | 100 |
| Cc1cc(C)c(-n2ccn3nc(-c4cccnc4)cc23)cc1NC(=O)c1cc(C#N)cc(S(F)(F)(F)(F)F)c1 | cell-free assay, competition with immobilised ligand | 0.1 µM | 79.5 |
| F[C@@H]1CCN(c2nccc(-c3cnn4ncccc34)n2)C1 | binding | 1 µM | 78 |
